In ChEMBL document CHEMBL2040721, “Potent direct inhibitors of factor Xa based on the tetrahydroisoquinoline scaffold” (Eur J Med Chem, 2012):

Tests used:
Coagulation factor X = Coagulation factor X (Homo sapiens, UniProt P00742); assay: Inhibition of human factor 10a using chromogenic spectrozyme F10a as substrate after 10 mins by spectrophotometry
Procedure, shortened: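 Human plasma FXa pre-incubated 10 min at 37 °C with inhibitor (twelve concentrations, 0.015–500 μM in well) in pH 7.4 buffer, then Spectrozyme FXa added. Initial rate of A405 rise gives residual activity relative to no-inhibitor control. Duplicate or triplicate; logistic fit gives IC50, efficacy and Hill slope. Organic solvent held constant, <2.5% v/v.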

Plasma [1] = assay: Anticoagulant activity in human plasma assessed as concentration required to double the prothrombin time incubated for 30 s prior to thromboplastin addition by fibrometry
Plasma [2] = assay: Anticoagulant activity in human plasma assessed as concentration required to double the activated […] time incubated for 4 mins prior to CaCl2-challenge by fibrometry; type: functional
Prothrombin = Prothrombin (Homo sapiens, UniProt P00734); assay: Inhibition of human factor 2a using chromogenic spectrozyme TH as substrate after 10 mins by spectrophotometry
Coagulation factor VII = target: T1, Coagulation factor VII (Homo sapiens, UniProt P08709); assay: Inhibition of human factor 7a using chromogenic spectrozyme 7a as substrate after 10 mins by spectrophotometry
T1 sequence (P08709 whole entry): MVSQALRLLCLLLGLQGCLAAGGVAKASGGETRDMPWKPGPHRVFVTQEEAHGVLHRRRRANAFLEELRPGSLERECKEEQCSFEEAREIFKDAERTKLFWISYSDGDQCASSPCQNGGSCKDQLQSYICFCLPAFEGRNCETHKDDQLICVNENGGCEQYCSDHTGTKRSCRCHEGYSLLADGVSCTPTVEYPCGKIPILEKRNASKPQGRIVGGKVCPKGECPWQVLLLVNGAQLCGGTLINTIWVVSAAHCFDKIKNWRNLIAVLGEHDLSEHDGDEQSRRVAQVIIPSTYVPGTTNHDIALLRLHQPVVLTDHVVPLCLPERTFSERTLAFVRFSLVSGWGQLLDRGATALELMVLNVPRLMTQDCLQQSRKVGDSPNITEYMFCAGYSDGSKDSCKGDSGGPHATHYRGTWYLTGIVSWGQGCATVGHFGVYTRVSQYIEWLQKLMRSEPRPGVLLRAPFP

Coagulation factor IX = Coagulation factor IX (Homo sapiens, UniProt P00740); assay: Inhibition of human factor 9a using chromogenic spectrozyme 9a as substrate after 10 mins by spectrophotometry
Coagulation factor XI = Coagulation factor XI (Homo sapiens, UniProt P03951); assay: Inhibition of human factor 11a using chromogenic S2366 as substrate after 10 mins by spectrophotometry
Coagulation factor XII = target: T2, Coagulation factor XII (Homo sapiens, UniProt P00748); assay: Inhibition of factor 12a using chromogenic spectrozyme 12a as substrate after 10 mins by spectrophotometry
T2 sequence (P00748 whole entry): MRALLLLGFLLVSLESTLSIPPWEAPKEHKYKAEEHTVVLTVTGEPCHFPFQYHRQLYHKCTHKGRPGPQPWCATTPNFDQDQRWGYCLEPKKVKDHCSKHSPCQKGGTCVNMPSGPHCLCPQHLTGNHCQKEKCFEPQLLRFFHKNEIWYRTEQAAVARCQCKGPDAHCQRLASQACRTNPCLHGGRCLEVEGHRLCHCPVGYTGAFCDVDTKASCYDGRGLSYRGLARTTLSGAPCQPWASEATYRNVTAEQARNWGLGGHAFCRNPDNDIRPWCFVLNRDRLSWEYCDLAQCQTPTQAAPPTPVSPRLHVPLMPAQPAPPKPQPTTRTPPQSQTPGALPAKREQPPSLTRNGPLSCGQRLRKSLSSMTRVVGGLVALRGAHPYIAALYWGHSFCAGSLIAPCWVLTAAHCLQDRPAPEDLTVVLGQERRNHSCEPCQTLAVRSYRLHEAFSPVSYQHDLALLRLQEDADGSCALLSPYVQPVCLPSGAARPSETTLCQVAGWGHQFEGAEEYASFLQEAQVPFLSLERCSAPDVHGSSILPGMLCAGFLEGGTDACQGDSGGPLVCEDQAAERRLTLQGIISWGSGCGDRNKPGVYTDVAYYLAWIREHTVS

[3] = Inhibition of bovine trypsin using chromogenic S2222 as substrate after 10 mins by spectrophotometry; set-up: species or system Bos taurus
Chymotrypsinogen A = Chymotrypsinogen A (Bos taurus, UniProt P00766); assay: Inhibition of bovine alpha-chymotrypsin using chromogenic spectrozyme CTY as substrate after 10 mins by spectrophotometry
Homo sapiens [4] = organism: Homo sapiens; assay: Selectivity index ratio of IC50 for human factor 2a to IC50 for human factor 10a
Homo sapiens [5] = organism: Homo sapiens; assay: Selectivity index ratio of IC50 for human factor 7a to IC50 for human factor 10a
Homo sapiens [6] = organism: Homo sapiens; assay: Selectivity index ratio of IC50 for human factor 9a to IC50 for human factor 10a
Homo sapiens [7] = organism: Homo sapiens; assay: Selectivity index ratio of IC50 for human factor 11a to IC50 for human factor 10a
Homo sapiens [8] = organism: Homo sapiens; assay: Selectivity index ratio of IC50 for factor 12a to IC50 for human factor 10a
[9] = Selectivity index ratio of IC50 for bovine trypsin to IC50 for human factor10a
[10] = Selectivity index ratio of IC50 for bovine alpha-chymotrypsin to IC50 for human factor10a

Coagulation factor X, sequence (P00742 41-179 limits assumed): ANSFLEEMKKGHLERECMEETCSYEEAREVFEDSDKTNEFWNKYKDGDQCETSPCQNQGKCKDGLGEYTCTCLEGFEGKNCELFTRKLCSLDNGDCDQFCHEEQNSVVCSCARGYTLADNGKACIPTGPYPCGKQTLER
Coagulation factor X, sequence (P00742 235-488 limits assumed): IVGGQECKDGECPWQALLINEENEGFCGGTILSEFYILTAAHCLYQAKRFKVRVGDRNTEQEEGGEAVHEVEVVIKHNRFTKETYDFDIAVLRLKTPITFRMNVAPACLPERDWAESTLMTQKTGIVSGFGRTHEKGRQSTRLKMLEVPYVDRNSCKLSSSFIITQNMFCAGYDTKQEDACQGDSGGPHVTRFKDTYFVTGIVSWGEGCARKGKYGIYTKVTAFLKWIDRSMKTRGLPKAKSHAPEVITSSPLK
Coagulation factor IX, sequence (P00740 47-191 limits assumed): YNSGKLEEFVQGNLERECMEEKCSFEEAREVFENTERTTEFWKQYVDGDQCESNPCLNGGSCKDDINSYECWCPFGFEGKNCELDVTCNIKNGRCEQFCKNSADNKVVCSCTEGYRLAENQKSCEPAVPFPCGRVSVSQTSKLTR
Coagulation factor IX, sequence (P00740 227-461 limits assumed): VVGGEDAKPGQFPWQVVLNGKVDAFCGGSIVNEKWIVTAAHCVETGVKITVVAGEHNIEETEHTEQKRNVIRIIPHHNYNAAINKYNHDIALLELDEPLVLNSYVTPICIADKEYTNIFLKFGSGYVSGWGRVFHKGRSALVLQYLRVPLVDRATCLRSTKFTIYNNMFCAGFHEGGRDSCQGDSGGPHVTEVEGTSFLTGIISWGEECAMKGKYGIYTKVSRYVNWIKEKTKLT
Coagulation factor XI, sequence (P03951 19-387 limits assumed): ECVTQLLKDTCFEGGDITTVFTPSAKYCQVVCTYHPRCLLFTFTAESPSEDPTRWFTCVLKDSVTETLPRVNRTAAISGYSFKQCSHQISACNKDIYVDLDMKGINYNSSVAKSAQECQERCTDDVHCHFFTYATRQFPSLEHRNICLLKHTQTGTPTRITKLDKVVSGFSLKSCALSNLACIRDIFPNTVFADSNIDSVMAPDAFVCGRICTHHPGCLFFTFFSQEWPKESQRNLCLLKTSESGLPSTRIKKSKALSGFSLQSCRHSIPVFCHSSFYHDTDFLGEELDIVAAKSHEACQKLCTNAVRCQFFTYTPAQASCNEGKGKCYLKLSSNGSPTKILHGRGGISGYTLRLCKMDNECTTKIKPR
Coagulation factor XI, sequence (P03951 388-625 limits assumed): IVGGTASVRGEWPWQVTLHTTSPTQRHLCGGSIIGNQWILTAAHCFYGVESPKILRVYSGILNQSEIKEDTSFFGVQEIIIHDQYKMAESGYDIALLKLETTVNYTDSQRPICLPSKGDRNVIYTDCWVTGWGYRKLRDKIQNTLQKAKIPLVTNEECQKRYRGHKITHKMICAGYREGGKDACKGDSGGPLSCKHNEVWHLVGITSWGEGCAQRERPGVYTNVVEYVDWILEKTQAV

Compound | IC50 (Coagulation factor X) [µM] | further results
CN(C(=O)[C@@H]1Cc2ccccc2CN1C(=O)OC(C)(C)C)c1ccc(N2CCCCC2=O)cc1 | 221 | 
O=C(Nc1ccc(N2CCCCC2=O)cc1)[C@@H]1Cc2ccccc2CN1C(=O)c1ccc(C(F)(F)F)cc1 | 13.3 | 
COc1cc2c(cc1OC)CN(C(=O)Cc1ccc(Cl)cc1)[C@H](C(=O)N(C)c1ccc(N3CCCCC3=O)cc1)C2 | 7.8 | 
CC(=O)N1CCN(c2ccc(NC(=O)[C@@H]3Cc4ccccc4CN3C(=O)OCc3ccccc3)cc2)CC1 | > 500 | 
CN(C(=O)[C@@H]1Cc2ccccc2CN1C(=O)CCc1ncc(-c2ccc(Cl)cc2)o1)c1ccc(N2CCCCC2=O)cc1 | 103 | 
CN(C(=O)[C@@H]1Cc2ccccc2CN1C(=O)Cc1ccc(Cl)c(Cl)c1)c1ccc(N2CCCCC2=O)cc1 | 18 | 
CN(C(=O)[C@@H]1Cc2ccccc2CN1C(=O)c1ccc(Cl)s1)c1ccc(N2CCOCC2=O)cc1 | 36 | 
O=C(Nc1ccc(N2CCOCC2=O)cc1)[C@H]1CCCCN1C(=O)Cc1ccc(Cl)cc1 | 23 | 
O=C(Nc1ccc(N2CCOCC2=O)cc1)[C@@H]1Cc2ccccc2CN1C(=O)OCc1ccccc1 | 6 | 2PT (Plasma [1]): 1387 µM
O=C(Nc1ccc(Cl)cc1)[C@@H]1Cc2ccccc2CN1C(=O)OCc1ccccc1 | > 500 | 
CCN(C(=O)[C@@H]1Cc2ccccc2CN1C(=O)OCc1ccccc1)c1ccc(N2CCCCC2=O)cc1 | 20 | 
COc1ccc(C(=O)N2Cc3ccccc3C[C@H]2C(=O)N(C)c2ccc(N3CCCCC3=O)cc2)cc1 | 19 | 
COc1ccc(CC(=O)N2Cc3ccccc3C[C@H]2C(=O)N(C)c2ccc(N3CCCCC3=O)cc2)cc1 | 34 | 
CCN(C(=O)[C@@H]1Cc2ccccc2CN1C(=O)OCc1ccccc1)c1ccc(N2CCOCC2=O)cc1 | 19 | 
CN(C(=O)[C@H]1Cc2ccccc2CN1C(=O)Cc1ccc(Cl)cc1)c1ccc(N2CCCCC2=O)cc1 | 0.9 | 
O=C(Nc1ccc(N2CCN(C(=O)c3cccs3)CC2)cc1)[C@@H]1Cc2ccccc2CN1C(=O)OCc1ccccc1 | > 500 | 
Cc1ccc(CC(=O)N2Cc3ccccc3C[C@H]2C(=O)N(C)c2ccc(N3CCCCC3=O)cc2)cc1 | 14 | 
CN(C(=O)[C@H](Cc1ccccc1)NC(=O)Cc1ccc(Cl)cc1)c1ccc(N2CCCCC2=O)cc1 | 54 | 
CN(C(=O)[C@@H]1CCCCN1C(=O)c1ccc(Cl)s1)c1ccc(N2CCCCC2=O)cc1 | 358 | 
CN(C(=O)[C@@H]1Cc2ccccc2CN1S(=O)(=O)Cc1ccc(Cl)cc1)c1ccc(N2CCCCC2=O)cc1 | 151 | 

More lines, main results first:

IC50 (Coagulation factor X) [µM] | Compound | further results
> 500 | CN(C(=O)[C@@H]1Cc2ccccc2CN1C(=O)c1cc(-c2ccc(Br)cc2)cs1)c1ccc(N2CCOCC2=O)cc1 | 
10 | O=C(Nc1ccc(N2CCOCC2=O)cc1)[C@@H]1[C@@H]2CC[C@H](C2)N1C(=O)Cc1ccc(Cl)cc1 | 2PT (Plasma [1]): 2347 µM
1.1 | CN(C(=O)[C@@H]1Cc2ccccc2CN1C(=O)Cc1ccc(Cl)cc1)c1ccc(N2CCOCC2=O)cc1 | 
9 | O=C(Nc1ccc(N2CCOCC2=O)cc1)[C@@H]1CC=CCN1C(=O)Cc1ccc(Cl)cc1 | 2aPTT (Plasma [2]): 810 µM; 2PT (Plasma [1]): 952 µM
> 500 | O=C(Nc1ccc(N2CCCCC2)cc1)[C@@H]1Cc2ccccc2CN1C(=O)OCc1ccccc1 | 
99 | CN(C(=O)[C@H]1CCCCN1C(=O)c1ccc(Cl)s1)c1ccc(N2CCCCC2=O)cc1 | 
> 500 | COc1ccc(CCC(=O)N2Cc3ccccc3C[C@H]2C(=O)N(C)c2ccc(N3CCOCC3=O)cc2)c(OC)c1 | 
209 | Cc1ccc(C(=O)N2Cc3ccccc3C[C@H]2C(=O)N(C)c2ccc(N3CCCCC3=O)cc2)cc1 | 
197 | CN(C(=O)[C@@H]1Cc2ccccc2CN1C(=O)c1ccc(Cl)cc1)c1ccc(N2CCCCC2=O)cc1 | 
2.9 | O=C(Nc1ccc(N2CCOCC2=O)cc1)[C@@H]1Cc2ccccc2CN1C(=O)c1ccc(CCl)cc1 | 2aPTT (Plasma [2]): 614 µM; 2PT (Plasma [1]): 645 µM
85 | CN(C(=O)[C@@H]1Cc2ccccc2CN1C(=O)Cc1ccc([N+](=O)[O-])cc1)c1ccc(N2CCCCC2=O)cc1 | 
16.4 | CN(C(=O)[C@@H]1Cc2ccccc2CN1C(=O)OCc1ccccc1)c1ccc(N2CCCCC2=O)cc1 | 
19 | CC(C)N(C(=O)[C@@H]1Cc2ccccc2CN1C(=O)OCc1ccccc1)c1ccc(N2CCCCC2=O)cc1 | 
42 | CN(C(=O)[C@@H]1Cc2ccccc2CN1C(=O)c1cccs1)c1ccc(N2CCCCC2=O)cc1 | 
371 | CN(C(=O)[C@H]1CCCN(C(=O)Cc2ccc(Cl)cc2)C1)c1ccc(N2CCCCC2=O)cc1 | 
56 | CN(C(=O)[C@@H]1Cc2ccccc2CN1C(=O)c1ccc(Cl)s1)c1ccc(N2CCCCC2=O)cc1 | 
1.3 | CN(C(=O)[C@@H]1Cc2ccccc2CN1C(=O)Cc1ccc(Cl)cc1Cl)c1ccc(N2CCCCC2=O)cc1 | 2aPTT (Plasma [2]): 260 µM; 2PT (Plasma [1]): 219 µM
311 | CN(C(=O)[C@H]1Cc2ccccc2CN1C(=O)Cc1ccc(C(F)(F)F)cc1)c1ccc(N2CCCCC2=O)cc1 | 
9.9 | O=C(Nc1ccc(N2CCCCC2=O)cc1)[C@@H]1Cc2ccccc2CN1C(=O)OCc1ccccc1 | 
69 | CN(C(=O)[C@@H]1CCCN(C(=O)c2ccc(Cl)s2)C1)c1ccc(N2CCCCC2=O)cc1 | 
335 | CN(C(=O)[C@@H]1Cc2ccccc2CN1C(=O)Cc1ccc(C(F)(F)F)cc1)c1ccc(N2CCCCC2=O)cc1 | 
0.27 | O=C(Nc1ccc(N2CCOCC2=O)cc1)[C@H]1Cc2ccccc2CN1C(=O)Cc1ccc(Cl)cc1 | IC50 (Prothrombin): > 500 µM; IC50 (Coagulation factor VII): > 1000 µM; IC50 (Coagulation factor IX): > 1000 µM; IC50 (Coagulation factor XI): > 500 µM; IC50 (Coagulation factor XII): > 500 µM; IC50 [3]: > 100 µM; IC50 (Chymotrypsinogen A): 75.3 µM; Ratio IC50 (Homo sapiens [4]): > 1850; Ratio IC50 (Homo sapiens [5]): > 3700; Ratio IC50 (Homo sapiens [6]): > 3700; Ratio IC50 (Homo sapiens [7]): > 1850; Ratio IC50 (Homo sapiens [8]): > 1850; Ratio IC50 [9]: > 370; Ratio IC50 [10]: 279; 2aPTT (Plasma [2]): 20.2 µM; 2PT (Plasma [1]): 17.1 µM
1.3 | CN(C(=O)[C@@H]1Cc2ccccc2CN1C(=O)Cc1ccc(Cl)cc1)c1ccc(N2CCCCC2=O)cc1 | 2aPTT (Plasma [2]): 80 µM; 2PT (Plasma [1]): 71 µM
1.6 | CCN(C(=O)[C@@H]1Cc2ccccc2CN1C(=O)Cc1ccc(Cl)cc1)c1ccc(N2CCOCC2=O)cc1 | 
5.4 | Cc1c(C(=O)N2Cc3ccccc3C[C@H]2C(=O)Nc2ccc(N3CCOCC3=O)cc2)sc2ccc(Cl)cc12 | 2PT (Plasma [1]): 2160 µM
12.8 | CN(C(=O)[C@@H]1Cc2ccccc2CN1C(=O)OCc1ccccc1)c1ccc(N2CCOCC2=O)cc1 | 
246 | COc1ccc(CC(=O)N2Cc3ccccc3C[C@H]2C(=O)N(C)c2ccc(N3CCCCC3=O)cc2)cc1OC | 
190 | COc1ccc(CCC(=O)N2Cc3ccccc3C[C@H]2C(=O)N(C)c2ccc(N3CCOCC3=O)cc2)cc1 | 
